Results: ChEMBL document CHEMBL1123247, “Nucleoside conjugates. 7. Synthesis and antitumor activity of 1-beta-D-arabinofuranosylcytosine conjugates of ether lipids” (J Med Chem, 1986)
pIC50: −log10 of the molar value.

Legend:
P388 [1] = assay: Antitumor activity was determined against the ip implanted P388 leukemia in mice by 45-day survivors in mice at 60 mg/kg (1-5qd treatment schedule) dosage; type: functional, Mus musculus; conditions: route intraperitoneal
In short: (§1)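 DBA/2J mice, 23-33 g, in groups of 6, were inoculated ip with 1×10^6 P388 cells on day 0. Dosing was ip from 24 h on the stated schedules, in 0.9% NaCl with 0.5% Tween-80 (sonicated solution or suspension). Survival was followed daily until death or 45 days. Median T/C was calculated from survivors per NCI protocols, with ILS = (T/C − 1) × 100.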

NSCLC = assay: Compound was tested for the inhibition of non- small cell lung cancer; type: functional, cell-based; conditions: Homo sapiens
In short: (§2)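 Human leukemia and solid tumor cells in culture were exposed to compound for 48 h. Viability was scored by trypan blue dye exclusion. IC50 (50% inhibition) was estimated from response curves of three separate experiments.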

P388 [2] = assay: Antitumor activity was determined against the ip implanted P388 leukemia in mice by percent median survival rate (treated/control) at 60 mg/kg (1-5qd treatment schedule) dosage; 21.0/12.0; type: functional, Mus musculus; conditions: route intraperitoneal
L1210 [3] = assay: Antitumor activity was determined against the ip implanted L1210 leukemia in mice by change in […] at 300 mg/kg (treatment of 1qd schedule) dosage; type: functional, Mus musculus; conditions: route intraperitoneal
In short: (§3)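 DBA/2J mice, 6 per group (wt 23-28 g), inoculated ip with 1×10^6 L1210 cells on day 0. Treatment was given ip in 0.9% NaCl with 0.5% Tween-80, starting 24 h later. Weight change was taken on day 8. Mice were observed daily until death or 45 days. Median survival T/C and %ILS = (T/C − 1) × 100 came from survivors per NCI protocols, and 45-day survivors were counted.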

L1210 [4] = assay: Antitumor activity against the ip implanted L1210 leukemia in mice expressed as optimal dose (1-5qd treatment schedule) required to produce greatest increase in life span was determined; type: functional, Mus musculus
In short: (§4)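 DBA/2J mice, groups of 6 (23-28 g), were inoculated ip with 1 × 10^6 L1210 cells on day 0. Dosing was ip from 24 h, in 0.9% NaCl with 0.5% Tween-80 (sonicated solution or suspension). Mice were observed daily until death or day 45. Median survival T/C followed NCI protocols, and ILS = (T/C − 1) × 100. Active range means doses giving ILS ≥25%; optimal dose means greatest ILS.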

L1210 [5] = assay: Antitumor activity was determined against the ip implanted L1210 leukemia in mice by 45-day survivors in mice at 80 mg/kg (treatment of 1-5qd schedule) dosage; type: functional, Mus musculus; conditions: route intraperitoneal
In short: (§5)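 DBA/2J mice in groups of 6 (wt 23-28 g) were inoculated ip with 1×10^6 L1210 cells on day 0. Dosing was ip from 24 h, in 0.9% NaCl with 0.5% Tween-80 (conjugates sonicated), across a range of doses. Mice were observed daily until death or 45 days. Median T/C was computed from survivors per NCI protocols, and ILS = (T/C − 1)×100.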

L1210 [6] = assay: Antitumor activity was determined against the ip implanted L1210 leukemia in mice by range in survival days at 80 mg/kg (treatment of 1-5qd schedule) dosage; Range is 17-18; type: functional, Mus musculus; conditions: route intraperitoneal
In short: (§6)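 DBA/2J mice, 23-28 g, in groups of 6, were inoculated ip with 1×10^6 L1210 cells on day 0. Dosing was ip starting 24 h later on the stated daily schedules. Conjugates were given as sonicated solutions and reference prodrugs as suspensions in 0.9% NaCl with 0.5% Tween-80. Mice were observed daily until death or 45 days. Median survival T/C was calculated from survivors per NCI protocols.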

P388 [7] = assay: Antitumor activity was determined against the ip implanted P388 leukemia in mice by change in […] at 60 mg/kg (1-5qd treatment schedule) dosage; type: functional, Mus musculus; conditions: route intraperitoneal
In short: (§7)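 P388 leukemia, 1×10^6 cells implanted ip on day 0 into DBA/2J mice, groups of 6 (wt 23-33 g). Dosing ip started 24 h post-inoculation, vehicle 0.9% NaCl containing 0.5% Tween-80. Animals were observed daily until death or 45 days. Outputs were weight change, median survival T/C from survivors per NCI protocols, and %ILS = (T/C − 1) × 100.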

L1210 [8] = assay: Antitumor activity against ip implanted L1210 leukemia in mice expressed as active dose range (1-5qd treatment schedule) required to produce increase in life span by >25% was determined; Range is 10-120
P388 [9] = assay: Antitumor activity was determined against the ip implanted P388 leukemia in mice by percent increase in life span at 60 mg/kg (1-5qd treatment schedule) dosage; type: functional, Mus musculus; conditions: route intraperitoneal; in short: as §1
L1210 [10] = assay: Antitumor activity was determined against the ip implanted L1210 leukemia in mice by range in survival days at 300 mg/kg (treatment of 1qd schedule) dosage; Range is 9-10; type: functional, Mus musculus; conditions: route intraperitoneal; in short: as §6
P388 [11] = assay: Antitumor activity was determined against the ip implanted P388 leukemia in mice by 45-day survivors in mice at 300 mg/kg (1 qd treatment schedule) dosage; type: functional, Mus musculus; conditions: route intraperitoneal; in short: as §1
L1210 [12] = assay: Antitumor activity against the ip implanted L1210 leukemia in mice expressed as optimal dose (1 qd treatment schedule) required to produce greatest increase in life span was determined; type: functional, Mus musculus; in short: as §4
HL-60 = assay: Compound was tested for the inhibition of human HL60 Leukemia; type: functional, cell-based; in short: as §2
L1210 [13] = assay: Antitumor activity was determined against the ip implanted L1210 leukemia in mice by change in […] at 80 mg/kg (treatment of 1-5qd schedule) dosage; type: functional, Mus musculus; conditions: route intraperitoneal; in short: as §3
P388 [14] = assay: Antitumor activity was determined against the ip implanted P388 leukemia in mice by percent increase in life span at 300 mg/kg (1 qd treatment schedule) dosage; type: functional, Mus musculus; conditions: route intraperitoneal; in short: as §1
P388 [15] = assay: Antitumor activity against the ip implanted P388 leukemia in mice expressed as optimal dose (1-5qd treatment schedule) required to produce greatest increase in life span was determined; type: functional, Mus musculus; set-up: unit: mg/kg
In short: (§8)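 P388 leukemia: 1 × 10^6 cells were given ip on day 0 to DBA/2J mice, groups of 6 (23-33 g). Treatment was ip from 24 h after inoculation, vehicle 0.9% NaCl with 0.5% Tween-80. Mice were observed daily until death or 45 days. Median survival T/C was calculated from survivors per NCI protocols, and ILS = (T/C − 1) × 100. Active range means doses giving ILS ≥25%; optimal dose means greatest ILS.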

L1210 [16] = assay: Antitumor activity was determined against the ip implanted L1210 leukemia in mice by 45-day survivors in mice at 300 mg/kg (treatment of 1qd schedule) dosage; type: functional, Mus musculus; conditions: route intraperitoneal; in short: as §5
P388 [17] = assay: Antitumor activity was determined against the ip implanted P388 leukemia in mice by range in survival days at 60 mg/kg (1-5qd treatment schedule) dosage; Range is 18-21; type: functional, Mus musculus; conditions: route intraperitoneal
P388 [18] = assay: Antitumor activity was determined against the ip implanted P388 leukemia in mice by percent median survival rate (treated/control) at 300 mg/kg (1 qd treatment schedule) dosage; 12.5/11.0; type: functional, Mus musculus; conditions: route intraperitoneal
L1210 [19] = assay: Antitumor activity was determined against the ip implanted L1210 leukemia in mice by percent median survival rate (treated/control) at 300 mg/kg (treatment of 1qd schedule) dosage; 9.5/8.0; type: functional, Mus musculus; conditions: route intraperitoneal; in short: as §6
AMML = assay: Compound was tested for the inhibition of AMML (acute myelomonocytic leukemia); type: functional, cell-based; conditions: Homo sapiens; in short: as §2
L1210 [20] = assay: Antitumor activity was determined against the ip implanted L1210 leukemia in mice by percent increase in life span at 300 mg/kg (treatment of 1qd schedule) dosage; type: functional, Mus musculus; conditions: route intraperitoneal; in short: as §5
Glioblastoma cell line = assay: Compound was tested for the inhibition of glioblastoma; type: functional, cell-based; conditions: Homo sapiens; in short: as §2
P388 [21] = assay: Antitumor activity was determined against the ip implanted P388 leukemia in mice by change in […] at 300 mg/kg (1 qd treatment schedule) dosage; type: functional, Mus musculus; conditions: route intraperitoneal; in short: as §7
L1210 [22] = assay: Antitumor activity was determined against the ip implanted L1210 leukemia in mice by percent increase in life span at 80 mg/kg (treatment of 1-5qd schedule) dosage; type: functional, Mus musculus; conditions: route intraperitoneal; in short: as §5
P388 [23] = assay: Antitumor activity against the ip implanted P388 leukemia in mice expressed as optimal dose (1 qd treatment schedule) required to produce greatest increase in life span was determined; type: functional, Mus musculus; in short: as §8
P388 [24] = assay: Antitumor activity against ip implanted P388 leukemia in mice expressed as active dose range (1-5qd treatment schedule) required to produce increase in life span by >25% was determined; Range is 60-80; type: functional, Mus musculus; in short: as §8
L1210 [25] = assay: Antitumor activity was determined against the ip implanted L1210 leukemia in mice by percent median survival rate (treated/control) at 80 mg/kg (treatment of 1-5qd schedule) dosage; 18.0/7.0; type: functional, Mus musculus; conditions: route intraperitoneal; in short: as §6
[26] = tested on: Small cell lung cancer cell line; assay: Compound was tested for the inhibition of small cell lung cancer; type: functional, cell-based; conditions: Homo sapiens; in short: as §2
P388 [27] = assay: Antitumor activity was determined against the ip implanted P388 leukemia in mice by range in survival days at 300 mg/kg (1 qd treatment schedule) dosage; Range is 3-18; type: functional, Mus musculus; conditions: route intraperitoneal
CML/BC = assay: Compound was tested for the inhibition of CML/BC(chronic myeloid leukemia, blast crisis); type: functional, cell-based; conditions: Homo sapiens; in short: as §2
L1210 [28] = assay: Antitumor activity was determined against the ip implanted L1210 leukemia in mice by 45-day survivors in mice at 5 mg/kg (treatment of 1-5qd schedule) dosage; type: functional, Mus musculus; conditions: route intraperitoneal; in short: as §5
L1210 [29] = assay: Antitumor activity was determined against the ip implanted L1210 leukemia in mice by range in survival days at 5 mg/kg (treatment of 1-5qd schedule) dosage; Range is 8-9; type: functional, Mus musculus; conditions: route intraperitoneal; in short: as §6
L1210 [30] = assay: Antitumor activity was determined against the ip implanted L1210 leukemia in mice by percent increase in life span at 5 mg/kg (treatment of 1-5qd schedule) dosage; type: functional, Mus musculus; conditions: route intraperitoneal; in short: as §5
L1210 [31] = assay: Antitumor activity was determined against the ip implanted L1210 leukemia in mice by percent median survival rate (treated/control) at 5 mg/kg (treatment of 1-5qd schedule) dosage; 9.0/8.0; type: functional, Mus musculus; conditions: route intraperitoneal; in short: as §6

`CCCCCCCCCCCCCCCCCCOCC(COP(=O)(O)OP(=O)(O)OC[C@H]1O[C@@H](n2ccc(N)nc2=O)[C@@H](O)[C@@H]1O)OC` (mixture of isomers) was tested, and the Survivors (P388 [1]) was 0, the pIC50 (NSCLC) was 4.42 and the T/C (P388 [2]) was 21%. The Weight change (L1210 [3]) was 2.58 g mouse-1, the Optimal dose (L1210 [4]) was 80 mg and the Survivors (L1210 [5]) was 0. For the same compound, the Range (L1210 [6]) was 17, the Weight change (P388 [7]) was 0.04 g mouse-1 and the Active dose range (L1210 [8]) was 10 mg/kg/day. The ILS (P388 [9]) was 75, the Range (L1210 [10]) was 9 and the Survivors (P388 [11]) was 0. The Optimal dose (L1210 [12]) was 300 mg/kg/day, the pIC50 (HL-60) was 4.89 and the Weight change (L1210 [13]) was -1.53 g mouse-1. It also gave an ILS (P388 [14]) of 14, an Optimal dose (P388 [15]) of 60 mg and a Survivors (L1210 [16]) of 0. For the same compound, the Range (P388 [17]) was 18, the T/C (P388 [18]) was 12.5% and the median survival time (L1210 [19]) was 9.5 days. The pIC50 (AMML) was 5.64, the ILS (L1210 [20]) was 12 and the pIC50 (Glioblastoma cell line) was 4.33. For the same compound, the Weight change (P388 [21]) was 0.38 g mouse-1, the ILS (L1210 [22]) was 157 and the Optimal dose (P388 [23]) was 300 mg. The Active dose range (P388 [24]) was 60 mg/kg/day, the T/C (L1210 [25]) was 18% and the pIC50 [26] was < 4.00. It also gave a Range (P388 [27]) of 3 and a pIC50 (CML/BC) of 5.92.
`CCCCCCCCCCCCCCCCCCOC[C@H](COP(=O)([O-])OCC[N+](C)(C)C)OC` [(R)-EDELFOSINE] showed a pIC50 (NSCLC) of 4.68, an Optimal dose (L1210 [4]) of 5 mg/kg/day and a pIC50 (HL-60) of 5.60. The pIC50 (AMML) was 5.48, the pIC50 (Glioblastoma cell line) was 4.70 and the Survivors (L1210 [28]) was 0. For the same compound, the pIC50 [26] was 4.62, the Range (L1210 [29]) was 8 and the ILS (L1210 [30]) was 13. It also gave a T/C (L1210 [31]) of 9% and a pIC50 (CML/BC) of 5.82.
